Laboratory results from ChEMBL document CHEMBL1687719, “Absence of CD4+ T lymphocytes, CD8+ T lymphocytes, or B lymphocytes has different effects on the efficacy of posaconazole and benznidazole in treatment of experimental acute Trypanosoma cruzi infection” (2009).
The source made the active and inactive calls. The rule behind the calls is not given here.

Columns and labels:
Trypanosoma cruzi [1] = assay: Antitrypanosomal activity against Trypanosoma cruzi Y infected in CD8+ T-lymphocyte knockout C57BL/6 mouse assessed as occurrence of subpatent level of parasitemia at 20 mg/kg/day, po administered twice daily for 20 consecutive days measured 60 days post infection; type: functional, organism-based
Procedure, shortened: (§1)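 Ip infection was 5,000 Y-strain blood trypomastigotes. From 4 dpi mice got 20 mg/kg/day orally in two daily doses (2% methylcellulose/0.5% Tween 80) for 20 days. Fresh tail blood was examined microscopically, daily from 4–16 dpi and every other day to 60 dpi. Reactivation was scored as return of patent parasitemia after treatment. Parasitemia curves were compared by Mann-Whitney.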

Trypanosoma cruzi [2] = assay: Antitrypanosomal activity against Trypanosoma cruzi Y infected in CD8+ T-lymphocyte knockout C57BL/6 mouse assessed as occurrence of low level of circulating parasites at 20 mg/kg/day, po administered twice daily for 20 consecutive days measured 25 days post infection; type: functional, organism-based; procedure, shortened: as §1
Trypanosoma cruzi [3] = assay: Antitrypanosomal activity against Trypanosoma cruzi Y infected in CD8+ T-lymphocyte knockout C57BL/6 mouse assessed as number of mouse with reactivated parasite at 20 mg/kg/day, po administered twice daily for 20 consecutive days measured 60 days post infection; type: functional; procedure, shortened: as §1
Trypanosoma cruzi [4] = assay: Antitrypanosomal activity against Trypanosoma cruzi Y infected in B-lymphocyte knockout C57BL/6 mouse assessed as number of mouse with reactivation of infection at 20 mg/kg/day, […] for 20 consecutive days measured 22 days post infection; type: functional, organism-based
Trypanosoma cruzi [5] = assay: Antitrypanosomal activity against Trypanosoma cruzi Y infected in CD4+ T-lymphocyte knockout C57BL/6 mouse assessed as reactivation of parasite in mouse at 20 mg/kg/day, po administered twice daily for 20 consecutive days measured 60 days post infection; type: functional, organism-based; procedure, shortened: as §1
Trypanosoma cruzi [6] = assay: Antitrypanosomal activity against Trypanosoma cruzi Y infected in CD4+ T-lymphocyte knockout C57BL/6 mouse assessed as reactivation of parasite in mouse at 100 mg/kg/day, po administered once daily for 20 consecutive days measured 60 days post infection; type: functional, organism-based
Procedure, shortened: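 Ip infection was 5,000 Y-strain blood trypomastigotes. Oral dosing at 100 mg/kg/day, once daily in gum arabic water, ran from 4 dpi for 20 days. Parasitemia was read by microscopy of fresh tail blood, daily from 4–16 dpi, then every other day to 60 dpi. Reactivation was scored as patent parasitemia returning after treatment ended.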

Trypanosoma cruzi [7] = assay: Antitrypanosomal activity against Trypanosoma cruzi Y infected in C57BL/6 mouse assessed as increase in survival of mouse at 20 mg/kg/day, po administered twice daily for 20 consecutive days measured 60 days post infection; type: functional; conditions: 1440 h
Procedure, shortened: (§2)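 Mice were infected ip with 5,000 Y-strain blood trypomastigotes. Oral treatment began at 4 dpi at 20 mg/kg/day, split into two daily doses, suspended in 2% methylcellulose with 0.5% Tween 80, for 20 days. Survival was recorded to 60 dpi, giving rate and mean survival time. Untreated and vehicle-treated infected controls were included. Chi-square/Bonferroni comparison.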

Trypanosoma cruzi [8] = assay: Antitrypanosomal activity against Trypanosoma cruzi Y infected in C57BL/6 mouse assessed as mean survival time at 20 mg/kg/day, po administered twice daily for 20 consecutive days measured 60 days post infection; type: functional; procedure, shortened: as §2
Trypanosoma cruzi [9] = assay: Antitrypanosomal activity against Trypanosoma cruzi Y infected in C57BL/6 mouse assessed as cure rate in mouse at 20 mg/kg/day, po administered twice daily for 20 consecutive days measured 60 days post infection; type: functional
Procedure, shortened: (§3)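 Wild-type or knockout mice got 5,000 Y-strain blood trypomastigotes ip. Oral dosing ran from 4 dpi for 20 days: 20 mg/kg/day in two doses, in 2% methylcellulose plus 0.5% Tween 80. Cure meant no parasitemia on fresh tail blood up to 60 dpi and a negative hemoculture: 0.5 ml orbital blood in LIT medium, 28°C, 30–60 days, checked by microscopy. Rates compared by chi-square/Bonferroni.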

Trypanosoma cruzi [10] = assay: Antitrypanosomal activity against Trypanosoma cruzi Y infected in CD4+ T-lymphocyte knockout C57BL/6 mouse assessed as increase in survival of mouse at 20 mg/kg/day, po administered twice daily for 20 consecutive days measured 60 days post infection; type: functional; conditions: 1440 h; procedure, shortened: as §2
Trypanosoma cruzi [11] = assay: Antitrypanosomal activity against Trypanosoma cruzi Y infected in CD4+ T-lymphocyte knockout C57BL/6 mouse assessed as mean survival time at 20 mg/kg/day, po administered twice daily for 20 consecutive days measured 60 days post infection; type: functional; procedure, shortened: as §2
Trypanosoma cruzi [12] = assay: Antitrypanosomal activity against Trypanosoma cruzi Y infected in CD4+ T-lymphocyte knockout C57BL/6 mouse assessed as cure rate in mouse at 20 mg/kg/day, po administered twice daily for 20 consecutive days measured 60 days post infection; type: functional; procedure, shortened: as §3
Trypanosoma cruzi [13] = assay: Antitrypanosomal activity against Trypanosoma cruzi Y infected in CD8+ T-lymphocyte knockout C57BL/6 mouse assessed as increase in survival of mouse at 20 mg/kg/day, po administered twice daily for 20 consecutive days measured 60 days post infection; type: functional; conditions: 1440 h; procedure, shortened: as §2
Trypanosoma cruzi [14] = assay: Antitrypanosomal activity against Trypanosoma cruzi Y infected in CD8+ T-lymphocyte knockout C57BL/6 mouse assessed as mean survival time at 20 mg/kg/day, po administered twice daily for 20 consecutive days measured 60 days post infection; type: functional; procedure, shortened: as §2
Trypanosoma cruzi [15] = assay: Antitrypanosomal activity against Trypanosoma cruzi Y infected in CD8+ T-lymphocyte knockout C57BL/6 mouse assessed as cure rate in mouse at 20 mg/kg/day, po administered twice daily for 20 consecutive days measured 60 days post infection; type: functional; procedure, shortened: as §3
Trypanosoma cruzi [16] = assay: Antitrypanosomal activity against Trypanosoma cruzi Y infected in B-lymphocyte knockout C57BL/6 mouse assessed as increase in survival of mouse at 20 mg/kg/day, po administered twice daily for 20 consecutive days measured 60 days post infection; type: functional; conditions: 1440 h; procedure, shortened: as §2
Trypanosoma cruzi [17] = assay: Antitrypanosomal activity against Trypanosoma cruzi Y infected in B-lymphocyte knockout C57BL/6 mouse assessed as mean survival time at 20 mg/kg/day, po administered twice daily for 20 consecutive days measured 60 days post infection; type: functional; procedure, shortened: as §2
Trypanosoma cruzi [18] = assay: Antitrypanosomal activity against Trypanosoma cruzi Y infected in B-lymphocyte knockout C57BL/6 mouse assessed as cure rate in mouse at 20 mg/kg/day, po administered twice daily for 20 consecutive days measured 60 days post infection; type: functional; procedure, shortened: as §3
Trypanosoma cruzi [19] = assay: Antitrypanosomal activity against Trypanosoma cruzi Y infected in CD4+ T-lymphocyte knockout C57BL/6 mouse assessed as reactivation of parasite in mouse at 20 mg/kg/day, po administered twice daily for 20 consecutive days measured 7 days post infection; type: functional, organism-based; procedure, shortened: as §1

Compound: CC[C@@H]([C@H](C)O)n1ncn(-c2ccc(N3CCN(c4ccc(OC[C@@H]5CO[C@@](Cn6cncn6)(c6ccc(F)cc6F)C5)cc4)CC3)cc2)c1=O [POSACONAZOLE]
- Activity (Trypanosoma cruzi [1]): Active
- Activity (Trypanosoma cruzi [2]): Active
- Activity (Trypanosoma cruzi [3]): 13%
- Activity (Trypanosoma cruzi [4]): Active
- Activity (Trypanosoma cruzi [5]): inactive
- Activity (Trypanosoma cruzi [6]): inactive
- survival at 20 mg/kg/day (Trypanosoma cruzi [7]): 100%
- MST (Trypanosoma cruzi [8]): >60 days
- Activity (Trypanosoma cruzi [9]): 89%
- survival at 20 mg/kg/day (Trypanosoma cruzi [10]): 6%
- MST (Trypanosoma cruzi [11]): 50.5 days
- Activity (Trypanosoma cruzi [12]): 0%
- survival at 20 mg/kg/day (Trypanosoma cruzi [13]): 81%
- MST (Trypanosoma cruzi [14]): 59.6 days
- Activity (Trypanosoma cruzi [15]): 31%
- survival at 20 mg/kg/day (Trypanosoma cruzi [16]): 100%
- MST (Trypanosoma cruzi [17]): >60 days
- Activity (Trypanosoma cruzi [18]): 71%
- Activity (Trypanosoma cruzi [19]): inactive
